ChEMBL document CHEMBL4334444, “Studies of Jatrogossone A as a Reactive Oxygen Species Inducer in Cancer Cellular Models” (J Nat Prod, 2019)
Active and inactive are the calls of the source. The rule behind the calls is not given here.

Columns and labels:
KOPN-8 [1] = assay: Cell cycle arrest in human KOPN8 cells assessed as increase in accumulation at S phase at 2 uM incubated for 24 hrs by propidium iodide staining based flow cytometric analysis; type: functional
How it was run: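 KOPN-8 cells plated at 1.00 × 10^6 cells/plate and held 12 h at 37 °C in 5% CO2, then treated for 24 h. Cells were fixed in cold methanol, RNase-treated and stained with PI (50 μg/mL). Cell-cycle distribution by flow cytometry, with DMSO as vehicle control.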

MCF7 [2] = assay: Induction of apoptosis in human MCF7 cells assessed as increase in cleaved caspase 7 level at 30 uM by Western blot analysis; type: functional, cell-based
How it was run: (§1)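 Western blot of KOPN-8 and MCF-7 lysates made in RIPA-type buffer (Tris pH 7.5, Triton X-100, deoxycholate, SDS) with protease and phosphatase inhibitors. 30 μg protein per lane was run on 4–12% Bis-Tris SDS-PAGE and transferred to nitrocellulose. Blots were probed for cleaved caspase-7 and PARP-1 and detected with IR-dye secondaries. Menadione served as positive control: 10 μM in KOPN-8, 30 μM in MCF-7. Blots are representative of three independent experiments.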

MCF7 [3] = assay: Induction of ROS generation in human MCF7 cells at 10 to 30 uM incubated for 1 hr in presence of NAC by CellROX green reagent based fluorescence assay; type: functional, cell-based
How it was run: (§2)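 CellROX green ROS assay: cells exposed 1 h at 37 °C (30 μM) with DMSO 0.5% (v/v) negative control, menadione 10 μM positive control, ± NAC (100 μM per figure legend). CellROX green added at 5 μM final, 30 min more; washed, fixed in 4% paraformaldehyde 15 min, fluorescence read at 485 ex/535 em. Mean and SD of at least three experiments; two-way ANOVA.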

KOPN-8 [4] = assay: Induction of apoptosis in human KOPN8 cells assessed as increase in cleaved PARP 1 level at 10 uM by Western blot analysis; type: functional, cell-based; how it was run: as §1
U2OS [5] = assay: Induction of ROS generation in human U2OS cells at 10 to 30 uM incubated for 1 hr in presence of NAC by CellROX green reagent based fluorescence assay; type: functional, cell-based
How it was run: (§3)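 CellROX green assay in MCF-7 or U2OS cells. Cells were exposed to test compound for 1 h at 37 °C alongside 0.5% DMSO (negative control) and menadione 10–30 μM (positive control), with or without NAC (50–500 μM) as scavenger. CellROX was then added at 5 μM final for 30 min. Cells were PBS-washed, fixed in 4% paraformaldehyde for 15 min, and fluorescence read at 535 nm.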

KOPN-8 [6] = assay: Induction of apoptosis in human KOPN8 cells assessed as increase in cleaved caspase 7 level at 10 uM by Western blot analysis; type: functional, cell-based; how it was run: as §1
MCF7 [7] = assay: Induction of apoptosis in human MCF7 cells assessed as increase in cleaved PARP 1 level at 30 uM by Western blot analysis; type: functional, cell-based; how it was run: as §1
U2OS [8] = assay: Induction of ROS generation in human U2OS cells at 10 to 30 uM incubated for 1 hr by CellROX green reagent based fluorescence assay; type: functional, cell-based; how it was run: as §3
MCF7 [9] = assay: Induction of ROS generation in human MCF7 cells at 10 to 30 uM incubated for 1 hr by CellROX green reagent based fluorescence assay; type: functional, cell-based; how it was run: as §2

| SMILES | Activity (KOPN-8 [1]) | Activity (MCF7 [2]) | Activity (MCF7 [3]) | Activity (KOPN-8 [4]) | Activity (U2OS [5]) | Activity (KOPN-8 [6]) | Activity (MCF7 [7]) | Activity (U2OS [8]) | Activity (MCF7 [9]) |
| --- | --- | --- | --- | --- | --- | --- | --- | --- | --- |
| CN[C@@H]1C[C@H]2O[C@@](C)([C@@H]1OC)n1c3ccccc3c3c4c(c5c6ccccc6n2c5c31)C(=O)NC4 | Active | – | – | – | – | – | – | – | – |
| CC1=CC(=O)c2ccccc2C1=O | – | Active | inactive | Active | inactive | Active | Active | Active | Active |
